Data published in ChEMBL document CHEMBL3297735, “Optimization of troglitazone derivatives as potent anti-proliferative agents: towards more active and less toxic compounds” (Eur J Med Chem, 2014).

How the values were obtained:
LNCaP = test: Cytotoxicity against human LNCAP cells assessed as cell viability at 10 uM after 72 hrs by MTS assay in presence of 10% fetal calf serum relative to control; assay type: functional; settings: read-out: Activity
[1] = Cytotoxicity against human hepatocytes assessed as cell viability at 100 uM after 90 mins by MTT assay relative to control; assay type: cell-based, Hepatocyte; settings: read-out: Activity
Summary of the method: (§1)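 Cryopreserved human hepatocytes were plated at 0.1 × 10⁶ cells/well and exposed to compound for 90 min. MTT was then added for 30 min at 37 °C, plates were centrifuged, and formazan was dissolved in DMSO. Absorbance was read at 595 nm. Surviving cells are expressed as % of non-treated cells ± SEM.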

[2] = Acute toxicity in iv dosed BALBc/AnNHsd mouse; assay type: organism-based; settings: in vivo
Summary of the method: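 Acute toxicity run in female BALBc/AnNHsd mice given the compounds by intravenous injection. The read-out was the maximum tolerated dose (MTD). Compounds were dissolved in a mixture of solvents, and the top dose was capped by solubility in that mixture.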

MCF7 [3] = test: Cytotoxicity against human MCF7 cells assessed as cell viability at 10 uM after 72 hrs by MTS assay in presence of 10% fetal calf serum relative to control; assay type: functional; settings: MCF7, 72 h, read-out: Activity
Summary of the method: (§2)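 Cells were grown in RPMI with L-glutamine, 10% FCS, penicillin/streptomycin and fungizone at 37 °C under 5% CO2. Wells were seeded with 1900 cells for MCF-7 or 1300 cells for MDA-MB-231. After 24 h, compound was added from a 10 mM DMSO stock (final DMSO 1%) for 72 h, with DMSO-only controls. Viable cells were read by MTS at 490 nm and expressed as % of untreated. Mean ± SEM, N = 3.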

[4] = Cytotoxicity against human hepatocytes assessed as cell viability at 200 uM after 90 mins by MTT assay relative to control; assay type: cell-based, Hepatocyte; settings: read-out: Activity; summary of the method: as §1
MDA-MB-231 [5] = test: Cytotoxicity against human MDA-MB-231 cells assessed as cell viability at 10 uM after 72 hrs by MTS assay in presence of 10% fetal calf serum relative to control; assay type: functional; settings: MDA-MB-231, 72 h, read-out: Activity; summary of the method: as §2
[6] = Cytotoxicity against human MiaPaCa cells assessed as cell viability at 10 uM after 72 hrs by MTS assay in presence of 10% fetal calf serum relative to control; assay type: functional; settings: MIA PaCa-2, 72 h, read-out: Activity
PC-3 = test: Cytotoxicity against human PC3 cells assessed as cell viability at 10 uM after 72 hrs by MTS assay in presence of 10% fetal calf serum relative to control; assay type: functional; settings: PC-3, 72 h, read-out: Activity
HepG2 = test: Cytotoxicity against human HepG2 cells assessed as cell viability at 10 uM after 72 hrs by MTS assay in presence of 10% fetal calf serum relative to control; assay type: functional; settings: HepG2, 72 h, read-out: Activity
HCT-116 = test: Cytotoxicity against human HCT116 cells assessed as cell viability at 10 uM after 72 hrs by MTS assay in presence of 10% fetal calf serum relative to control; assay type: functional; settings: HCT-116, 72 h, read-out: Activity
[7] = Toxicity in BALBc/AnNHsd mouse assessed as mortality at 34 mg/kg, iv relative to control; assay type: organism-based; parameters: dose 34 mg/kg, route intravenous; settings: in vivo
[8] = Cytotoxicity against human MDA435 cells assessed as cell viability at 10 uM after 72 hrs by MTS assay in presence of 10% fetal calf serum relative to control; assay type: functional; settings: MDA-MB-435, 72 h, read-out: Activity
Mus musculus [9] = test: Toxicity in BALBc/AnNHsd mouse assessed as change in organ morphology at 65.5 mg/kg, iv; assay type: organism-based; parameters: dose 65.5 mg/kg, route intravenous; settings: in vivo
MDA-MB-231 [10] = test: Cytotoxicity against human MDA-MB-231 cells after 24 hrs by CellTiterGlo assay in presence of 1% fetal calf serum; assay type: functional, cell-based; settings: MDA-MB-231, 24 h
Summary of the method: (§3)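 MCF-7 was maintained in phenol red DMEM and MDA-MB-231 in L-15. Cells were seeded in 6-well plates at 8.10⁴ cells/well in medium with 10% FCS and 2 mM L-glutamine. Medium was then switched to 1% FCS with 2 mM L-glutamine for treatment, with 0.1% DMSO controls. Cells were washed, trypsinized and counted with CellTiter-Glo luminescence. Each treatment was run in triplicate, and IC50 was taken as the concentration halving viable cells.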

MCF7 [11] = test: Cytotoxicity against human MCF7 cells after 24 hrs by CellTiterGlo assay in presence of 1% fetal calf serum; assay type: functional, cell-based; settings: MCF7, 24 h; summary of the method: as §3
Mus musculus [12] = test: Toxicity in BALBc/AnNHsd mouse assessed as behavioral changes at 65.5 mg/kg, iv; assay type: organism-based; parameters: dose 65.5 mg/kg, route intravenous; settings: in vivo
Mus musculus [13] = test: Toxicity in BALBc/AnNHsd mouse assessed as change in body weight at 65.5 mg/kg, iv measured on day 2 (reference value: 19 +/- 1 g); assay type: organism-based; parameters: dose 65.5 mg/kg, route intravenous; settings: in vivo
Summary of the method: (§4)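 Acute toxicity was assessed in female BALBc/AnNHsd mice after intravenous injection of compound in a solvent mixture, to estimate the maximum tolerated dose.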

Mus musculus [14] = test: Toxicity in BALBc/AnNHsd mouse assessed as change in body weight at 65.5 mg/kg, iv measured on day 1 (reference value: 17.67 +/- 0.33 g); assay type: organism-based; parameters: dose 65.5 mg/kg, route intravenous; settings: in vivo; summary of the method: as §4
Mus musculus [15] = test: Toxicity in BALBc/AnNHsd mouse assessed as mortality at 65.5 mg/kg, iv; assay type: organism-based; parameters: dose 65.5 mg/kg, route intravenous; settings: in vivo
Mus musculus [16] = test: Toxicity in BALBc/AnNHsd mouse assessed as change in body weight at 65.5 mg/kg, iv measured on day 15 (reference value: 18.33 +/- 0.33 g); assay type: organism-based; parameters: dose 65.5 mg/kg, route intravenous; settings: in vivo; summary of the method: as §4
Mus musculus [17] = test: Toxicity in BALBc/AnNHsd mouse assessed as change in organ morphology at 34 mg/kg, iv; assay type: organism-based; parameters: dose 34 mg/kg, route intravenous; settings: in vivo; summary of the method: as §4
Mus musculus [18] = test: Toxicity in BALBc/AnNHsd mouse assessed as change in body weight at 34 mg/kg, iv measured between day 1 and day 15 (reference value: 18 +/- 1 g); assay type: organism-based; parameters: dose 34 mg/kg, route intravenous; settings: in vivo; summary of the method: as §4
Mus musculus [19] = test: Toxicity in BALBc/AnNHsd mouse assessed as mortality at 64.6 mg/kg, iv; assay type: organism-based; parameters: dose 64.6 mg/kg, route intravenous; settings: in vivo
Mus musculus [20] = test: Toxicity in BALBc/AnNHsd mouse assessed as behavioral changes at 34 mg/kg, iv; assay type: organism-based; parameters: dose 34 mg/kg, route intravenous; settings: in vivo; summary of the method: as §4

| SMILES | viability at 10 µM (LNCaP) | viability at 1.5 h, 100 µM [1] | MTD [2] | viability at 10 µM (MCF7 [3]) | viability at 1.5 h, 200 µM [4] | viability at 10 µM (MDA-MB-231 [5]) | viability at 10 µM [6] | viability at 10 µM (PC-3) | viability at 10 µM (HepG2) | viability at 10 µM (HCT-116) | viability at 10 µM [8] | IC50 (MDA-MB-231 [10]) | IC50 (MCF7 [11]) | further results |
| --- | --- | --- | --- | --- | --- | --- | --- | --- | --- | --- | --- | --- | --- | --- |
| Cc1c(C)c2c(c(C)c1O)CCC(C)(COc1ccc(/C=C3\SC(=O)NC3=O)cc1)O2 (stereo not drawn) | 85.4% | 62.8% | 34 mg/kg | 84% | 43.1% | 69.3% | 95% | 83.1% | 82.3% | 88% | 73.1% |  |  | mortality [7]: > 50% |
| Cc1c(C)c2c(c(C)c1CCCCCCN)CCC(C)(COc1ccc(/C=C3\SC(=O)N(C)C3=O)cc1)O2.O=C(O)C(F)(F)F (racemic) | 11.6% | 82.6% | 65.5 mg/kg | 0% | 82.7% | 0% | 0% | 7.7% | 0% | 0% | 0% | 6.7 µM | 6.1 µM | Activity (Mus musculus [9]): Non-toxic; Activity (Mus musculus [12]): Non-toxic; Activity (Mus musculus [13]): 19 g; Activity (Mus musculus [14]): 17.67 g; Activity (Mus musculus [15]): Non-toxic; Activity (Mus musculus [16]): 18.5 g |
| Cc1c(C)c2c(c(C)c1CCCCCCN)CCC(C)(COc1ccc(/C=C3\SC(=O)NC3=O)cc1)O2.O=C(O)C(F)(F)F (racemic) | 46.8% | 83.2% | 34 mg/kg | 2.7% | 79.9% | 7.6% | 5.9% | 60.1% | 12.9% | 6.9% | 35.2% | 1.5 µM | 3.6 µM | Activity (Mus musculus [17]): Non-toxic; Activity (Mus musculus [18]): 21.5 g; Activity (Mus musculus [19]): Toxic; Activity (Mus musculus [20]): Non-toxic |
